Results reported in ChEMBL document CHEMBL1133621, “Synthesis, characterization, and cytotoxicity of trifunctional dinuclear platinum complexes: comparison of effects of geometry and polyfunctionality on biological activity” (J Med Chem, 2000).
“And” between values parts separate entries of the source, which are not always exact repeats. Equal entries are not always repeated.

Experiments:
Format in all cases: functional, cell-based
[1] = test system: 41M; experiment: Cytotoxic activity in a panel of Human ovarian tumor 41M cell line after 96h of drug exposure
Procedure, shortened: (§1)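 SRB growth-inhibition assay. Cells were seeded at (3-8) × 10^3 per well and left to attach overnight. Platinum agents were added after serial dilution, in quadruplicate wells, with continuous 96 h exposure. Growth in treated and control wells was quantified by staining with 0.4% SRB dissolved in 1% acetic acid.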

[2] = test system: 41M; experiment: Cytotoxic activity in a panel of Human ovarian tumor 41M/CDDP cell line after 96h of drug exposure; procedure, shortened: as §1
[3] = test system: A2780; experiment: Cytotoxic activity in a panel of Human ovarian tumor A2780/CDDP cell line after 96h of drug exposure; procedure, shortened: as §1
[4] = test system: CH1; experiment: Cytotoxic activity in a panel of Human ovarian tumor CH1/CDDP cell line after 96h of drug exposure; procedure, shortened: as §1
[5] = test system: CH1; experiment: Cytotoxic activity in a panel of Human ovarian tumor CH1 cell line after 96h of drug exposure; procedure, shortened: as §1
[6] = test system: HX62 cell line; experiment: Cytotoxic activity in a panel of Human ovarian tumor HX/62 cell line after 96h of drug exposure; procedure, shortened: as §1
[7] = test system: SK-OV-3; experiment: Cytotoxic activity in a panel of Human ovarian tumor SKOV-3 cell line after 96h of drug exposure; procedure, shortened: as §1
[8] = test system: 41M; experiment: RF(Resistant factor) is determined from the ratio of IC50 of 41M to the IC50 of CDDP cell lines
[9] = test system: A2780; experiment: RF(Resistant factor) is determined from the ratio of IC50 of A2780 to the IC50 of CDDP cell lines
[10] = test system: CH1; experiment: RF(Resistant factor) is determined from the ratio of IC50 of CH1 to the IC50 of CDDP cell lines
[11] = test system: A2780; experiment: Cytotoxic activity in a panel of Human ovarian tumor A2780 cell line after 96h of drug exposure; procedure, shortened: as §1

Row | Substance | IC50 [1] | IC50 [2] | IC50 [3] | IC50 [4] | IC50 [5] | IC50 [6] | IC50 [7] | RF [8] | RF [9] | RF [10] | IC50 [11]
1 | CISPLATIN [listing 1 of 2 here] | 0.54 µM | 1.7 µM | 6.2 µM | 1.45 µM | 0.18 µM | 25 µM | 8 µM | – | – | – | –
2 | CISPLATIN [listing 2 of 2 here] | – | – | – | – | – | – | – | 3.1 | 11.7 | 8 | –
3 | trans-[{PtCl(NH3)2}-mu-{NH2(CH2)6NH2}-cis-{PtCl2(NH3)}]Cl [listing 1 of 2 here] | 2.5 µM and 2.4 µM | 0.67 µM and 1.3 µM | 0.89 µM and 0.34 µM | 0.97 µM and 0.98 µM | 0.3 µM and 0.22 µM | 24 µM and 12.5 µM | 31 µM and 17.7 µM | – | – | – | 0.28 µM and 0.066 µM
4 | trans-[{PtCl(NH3)2}-mu-{NH2(CH2)6NH2}-cis-{PtCl2(NH3)}]Cl [listing 2 of 2 here] | – | – | – | – | – | – | – | 0.27 and 0.53 | 3.2 and 5.2 | 3.2 and 4.4 | –
5 | trans-[{PtCl(NH3)2}-mu-{NH2(CH2)6NH2}-trans-{PtCl(NH3)2}] [listing 1 of 2 here] | 1.9 µM and 7.4 µM | 0.41 µM and 1.8 µM | 1.2 µM and 4.9 µM | – | – | 11 µM and 14 µM | 15.3 µM and 87 µM | – | – | – | 0.066 µM and 0.25 µM
6 | trans-[{PtCl(NH3)2}-mu-{NH2(CH2)6NH2}-trans-{PtCl(NH3)2}] [listing 2 of 2 here] | – | – | – | – | – | – | – | 0.21 and 0.24 | 18 and 19.6 | 3.3 and 2 | –
